Measured values published in ChEMBL document CHEMBL1649165, “Activity profile in vitro of micafungin against Spanish clinical isolates of common and emerging species of yeasts and molds” (2009).
In brackets after ≈: the same amount, converted by molar mass.

What was measured:
Format in all cases: functional
Phialemonium curvatum = test: Antimicrobial activity against Phialemonium curvatum by broth microdilution method; conditions: Thyridium curvatum
Summary of the method: (§1)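 Filamentous fungus clinical isolates tested by the AFST-EUCAST reference broth microdilution method for moulds. For echinocandins, the endpoint was the minimum effective concentration: the lowest drug concentration giving aberrant hyphal growth, read with an inverted microscope.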

Papiliotrema laurentii = test: Antimicrobial activity against Cryptococcus laurentii by broth microdilution method
Summary of the method: (§2)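 Clinical isolates of nonfermentative yeasts, tested by broth microdilution following EUCAST recommendations. The only change from that method was a minor modification to improve growth.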

Lewia infectoria = test: Antimicrobial activity against Alternaria infectoria by broth microdilution method
Summary of the method: (§3)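 Clinical mould isolates, tested by broth microdilution using the AFST-EUCAST reference method for filamentous fungi. For echinocandins, the endpoint was the minimum effective concentration: the lowest drug concentration giving aberrant hyphal growth, read with an inverted microscope.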

Fusarium reticulatum = test: Antimicrobial activity against Fusarium reticulatum by broth microdilution method; summary of the method: as §1
Trichosporon dermatis = test: Antimicrobial activity against Trichosporon dermatis by broth microdilution method; conditions: Cutaneotrichosporon dermatis
Summary of the method: (§4)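 Nonfermentative yeast clinical isolates (Rhodotorula, Trichosporon) tested by broth microdilution. The EUCAST yeast recommendations were followed strictly, with one minor modification to improve growth. MIC was read as the endpoint.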

Scytalidium hyalinum = test: Antimicrobial activity against Scytalidium hyalinum by broth microdilution method; conditions: Neoscytalidium hyalinum; summary of the method: as §1
Rhizomucor = test: Antimicrobial activity against Rhizomucor spp.by broth microdilution method; summary of the method: as §1
Candida metapsilosis = test: Antimicrobial activity against Candida metapsilosis by broth microdilution method; conditions: Lodderomyces metapsilosis
Summary of the method: (§5)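 Clinical isolates from human patients, tested by broth microdilution using the AFST-EUCAST reference procedure for fermentative yeasts. The MIC was read per that reference method.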

Saksenaea vasiformis = test: Antimicrobial activity against Saksenaea vasiformis by broth microdilution method; summary of the method: as §1
Torulaspora delbrueckii = test: Antimicrobial activity against Candida coliculosa by broth microdilution method; summary of the method: as §5
Ustilago = test: Antimicrobial activity against Ustilago spp by broth microdilution method
Penicillium = test: Antimicrobial activity against Penicillium spp. by broth microdilution method; summary of the method: as §1
Diutina rugosa = test: Antimicrobial activity against Candida rugosa by broth microdilution method; summary of the method: as §5
Aspergillus fumigatus = test: Antimicrobial activity against Aspergillus fumigatus by broth microdilution method; summary of the method: as §3
Alternaria alternata = test: Antimicrobial activity against Alternaria alternata by broth microdilution method; summary of the method: as §3
Rhodotorula mucilaginosa = test: Antimicrobial activity against Rhodotorula mucilaginosa by broth microdilution method; summary of the method: as §4
[1] = Antimicrobial activity against Rhizopus microsporus by broth microdilution method; summary of the method: as §1
Aspergillus glaucus = test: Antimicrobial activity against Aspergillus glaucus by broth microdilution method; summary of the method: as §3
Trichosporon jirovecii = test: Antimicrobial activity against Trichosporon jirovecii by broth microdilution method; conditions: Cutaneotrichosporon jirovecii; summary of the method: as §4
Pichia norvegensis = test: Antimicrobial activity against Candida norvegensis by broth microdilution method; summary of the method: as §5
Exophiala jeanselmei = test: Antimicrobial activity against Exophiala jeanselmei by broth microdilution method
Trichosporon domesticum = test: Antimicrobial activity against Trichosporon mycotoxinivorans by broth microdilution method; conditions: Apiotrichum domesticum
Summary of the method: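 Spanish human clinical isolates were tested as nonfermentative yeasts by broth microdilution. The method strictly followed the EUCAST recommendations, with a minor modification to improve growth, and the read-out was the MIC.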

Exophiala dermatitidis = test: Antimicrobial activity against Exophiala dermatitidis by broth microdilution method
Trichosporon ovoides = test: Antimicrobial activity against Trichosporon ovoides by broth microdilution method; summary of the method: as §4
Acremonium sp. = test: Antimicrobial activity against Acremonium sp.by broth microdilution method; summary of the method: as §3
[Candida] zeylanoides = Antimicrobial activity against Candida zeylanoides by broth microdilution method; conditions: Dujonia zeylanoides; summary of the method: as §5
Trichosporon inkin = test: Antimicrobial activity against Trichosporon inkin by broth microdilution method; summary of the method: as §4
Aspergillus niger = test: Antimicrobial activity against Aspergillus niger by broth microdilution method; summary of the method: as §3
Aspergillus ochraceus = test: Antimicrobial activity against Aspergillus ochraceus by broth microdilution method; summary of the method: as §3
Aspergillus sydowii = test: Antimicrobial activity against Aspergillus sydowii by broth microdilution method; summary of the method: as §3
Fusarium oxysporum = test: Antimicrobial activity against Fusarium oxysporum by broth microdilution method; summary of the method: as §3
Aspergillus sclerotiorum = test: Antimicrobial activity against Aspergillus sclerotiorum by broth microdilution method; summary of the method: as §3
[2] = test system: Cryptococcus deneoformans; test: Antimicrobial activity against Cryptococcus neoformans var. neoformans by broth microdilution method; summary of the method: as §2
Aspergillus ustus = test: Antimicrobial activity against Aspergillus ustus by broth microdilution method; summary of the method: as §3
Fusarium verticillioides = test: Antimicrobial activity against Fusarium verticillioides by broth microdilution method; summary of the method: as §1
Saccharomyces cerevisiae = test: Antimicrobial activity against Saccharomyces cerevisiae by broth microdilution method
Geotrichum candidum = test: Antimicrobial activity against Galactomyces geotrichum by broth microdilution method
Trichosporon = test: Antimicrobial activity against Trichosporon spp. by broth microdilution method; summary of the method: as §4
Trichoderma = test: Antimicrobial activity against Trichoderma spp. by broth microdilution method; summary of the method: as §1
Aspergillus versicolor = test: Antimicrobial activity against Aspergillus versicolor by broth microdilution method; summary of the method: as §3
[3] = test system: Meyerozyma guilliermondii; test: Antimicrobial activity against Candida guilliermondii by broth microdilution method; summary of the method: as §5
Aspergillus nidulans = test: Antimicrobial activity against Aspergillus nidulans by broth microdilution method; summary of the method: as §3
[4] = test system: Scopulariopsis brevicaulis; test: Antimicrobial activity against Scopulariopsis brevicaulis by broth microdilution method; summary of the method: as §1
Paecilomyces lilacinus = test: Antimicrobial activity against Paecilomyces lilacinus by broth microdilution method; conditions: Purpureocillium lilacinum; summary of the method: as §1

Structure (SMILES): CC[C@H](C)C[C@H](C)CCCCCCCCC(=O)N[C@H]1C[C@@H](O)[C@@H](NCCN)NC(=O)[C@@H]2[C@@H](O)CCN2C(=O)[C@H]([C@H](O)CCN)NC(=O)[C@H]([C@H](O)[C@@H](O)c2ccc(O)cc2)NC(=O)[C@@H]2C[C@@H](O)CN2C(=O)[C@H]([C@@H](C)O)NC1=O [CASPOFUNGIN]
- MIC50 (Phialemonium curvatum): > 16 µg/mL
- MIC90 (Phialemonium curvatum): > 16 µg/mL
- MIC50 (Papiliotrema laurentii): > 16 µg/mL
- MIC90 (Papiliotrema laurentii): > 16 µg/mL
- MIC50 (Lewia infectoria): > 16 µg/mL
- MIC90 (Lewia infectoria): > 16 µg/mL
- MIC50 (Fusarium reticulatum): > 16 µg/mL
- MIC90 (Fusarium reticulatum): > 16 µg/mL
- MIC50 (Trichosporon dermatis): > 16 µg/mL
- MIC90 (Trichosporon dermatis): > 16 µg/mL
- MIC50 (Scytalidium hyalinum): 0.25 µg/mL (≈ 0.229 µM)
- MIC90 (Scytalidium hyalinum): 1 µg/mL (≈ 0.915 µM)
- MIC50 (Rhizomucor): > 16 µg/mL
- MIC90 (Rhizomucor): > 16 µg/mL
- MIC50 (Candida metapsilosis): 0.06 µg/mL (≈ 0.0549 µM)
- MIC90 (Candida metapsilosis): 0.5 µg/mL (≈ 0.457 µM)
- MIC50 (Saksenaea vasiformis): > 16 µg/mL
- MIC90 (Saksenaea vasiformis): > 16 µg/mL
- MIC50 (Torulaspora delbrueckii): 0.06 µg/mL (≈ 0.0549 µM)
- MIC90 (Torulaspora delbrueckii): 0.5 µg/mL (≈ 0.457 µM)
- MIC50 (Ustilago): > 16 µg/mL
- MIC90 (Ustilago): > 16 µg/mL
- MIC50 (Penicillium): 0.25 µg/mL (≈ 0.229 µM)
- MIC90 (Penicillium): 8 µg/mL (≈ 7.32 µM)
- MIC50 (Diutina rugosa): 0.06 µg/mL (≈ 0.0549 µM)
- MIC90 (Diutina rugosa): 0.5 µg/mL (≈ 0.457 µM)
- MIC50 (Aspergillus fumigatus): 0.25 µg/mL (≈ 0.229 µM)
- MIC90 (Aspergillus fumigatus): 0.5 µg/mL (≈ 0.457 µM)
- MIC50 (Alternaria alternata): 4 µg/mL (≈ 3.66 µM)
- MIC90 (Alternaria alternata): > 16 µg/mL
- MIC50 (Rhodotorula mucilaginosa): > 16 µg/mL
- MIC90 (Rhodotorula mucilaginosa): > 16 µg/mL
- MIC50 [1]: > 16 µg/mL
- MIC90 [1]: > 16 µg/mL
- MIC50 (Aspergillus glaucus): 0.12 µg/mL (≈ 0.11 µM)
- MIC90 (Aspergillus glaucus): 0.5 µg/mL (≈ 0.457 µM)
- MIC50 (Trichosporon jirovecii): > 16 µg/mL
- MIC90 (Trichosporon jirovecii): > 16 µg/mL
- MIC50 (Pichia norvegensis): 0.06 µg/mL (≈ 0.0549 µM)
- MIC90 (Pichia norvegensis): 0.5 µg/mL (≈ 0.457 µM)
- MIC50 (Exophiala jeanselmei): 0.25 µg/mL (≈ 0.229 µM)
- MIC90 (Exophiala jeanselmei): 1 µg/mL (≈ 0.915 µM)
- MIC50 (Trichosporon domesticum): > 16 µg/mL
- MIC90 (Trichosporon domesticum): > 16 µg/mL
- MIC50 (Exophiala dermatitidis): 0.25 µg/mL (≈ 0.229 µM)
- MIC90 (Exophiala dermatitidis): 1 µg/mL (≈ 0.915 µM)
- MIC50 (Trichosporon ovoides): > 16 µg/mL
- MIC90 (Trichosporon ovoides): > 16 µg/mL
- MIC50 (Acremonium sp.): 0.5 µg/mL (≈ 0.457 µM)
- MIC90 (Acremonium sp.): 1 µg/mL (≈ 0.915 µM)
- MIC50 ([Candida] zeylanoides): 0.06 µg/mL (≈ 0.0549 µM)
- MIC90 ([Candida] zeylanoides): 0.5 µg/mL (≈ 0.457 µM)
- MIC50 (Trichosporon inkin): > 16 µg/mL
- MIC90 (Trichosporon inkin): > 16 µg/mL
- MIC50 (Aspergillus niger): 0.25 µg/mL (≈ 0.229 µM)
- MIC90 (Aspergillus niger): 0.5 µg/mL (≈ 0.457 µM)
- MIC50 (Aspergillus ochraceus): 0.12 µg/mL (≈ 0.11 µM)
- MIC90 (Aspergillus ochraceus): 0.5 µg/mL (≈ 0.457 µM)
- MIC50 (Aspergillus sydowii): 0.25 µg/mL (≈ 0.229 µM)
- MIC90 (Aspergillus sydowii): 1 µg/mL (≈ 0.915 µM)
- MIC50 (Fusarium oxysporum): > 16 µg/mL
- MIC90 (Fusarium oxysporum): > 16 µg/mL
- MIC50 (Aspergillus sclerotiorum): 0.12 µg/mL (≈ 0.11 µM)
- MIC90 (Aspergillus sclerotiorum): 0.5 µg/mL (≈ 0.457 µM)
- MIC50 [2]: > 16 µg/mL
- MIC90 [2]: > 16 µg/mL
- MIC50 (Aspergillus ustus): 0.12 µg/mL (≈ 0.11 µM)
- MIC90 (Aspergillus ustus): 0.5 µg/mL (≈ 0.457 µM)
- MIC50 (Fusarium verticillioides): > 16 µg/mL
- MIC90 (Fusarium verticillioides): > 16 µg/mL
- MIC50 (Saccharomyces cerevisiae): 0.5 µg/mL (≈ 0.457 µM)
- MIC90 (Saccharomyces cerevisiae): 1 µg/mL (≈ 0.915 µM)
- MIC50 (Geotrichum candidum): > 16 µg/mL
- MIC90 (Geotrichum candidum): > 16 µg/mL
- MIC50 (Trichosporon): > 16 µg/mL
- MIC90 (Trichosporon): > 16 µg/mL
- MIC50 (Trichoderma): > 16 µg/mL
- MIC90 (Trichoderma): > 16 µg/mL
- MIC50 (Aspergillus versicolor): 0.25 µg/mL (≈ 0.229 µM)
- MIC90 (Aspergillus versicolor): 2 µg/mL (≈ 1.83 µM)
- MIC50 [3]: 0.5 µg/mL (≈ 0.457 µM)
- MIC90 [3]: 1 µg/mL (≈ 0.915 µM)
- MIC50 (Aspergillus nidulans): 0.5 µg/mL (≈ 0.457 µM)
- MIC90 (Aspergillus nidulans): > 16 µg/mL
- MIC50 [4]: > 16 µg/mL
- MIC90 [4]: > 16 µg/mL
- MIC50 (Paecilomyces lilacinus): > 16 µg/mL
- MIC90 (Paecilomyces lilacinus): > 16 µg/mL
